Measurements from ChEMBL document CHEMBL3596100, “The synthesis and biological activity of novel anthracenone-pyranones and anthracenone-furans” (Bioorg Med Chem, 2015).
Activity calls are given as the source filed them. The calls are words filed in the database; no cut-off is given here.

Assays:
[1] = (§1) Growth inhibition of human MIA cells after 72 hrs by MTT assay; format: functional
In short: (§2)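 Cells kept in DMEM with 10% FBS, glutamine, penicillin/streptomycin at 37 °C, 5% CO2; plated in duplicate at 2500–4000 cells/well, dosed 24 h later during log growth. After 72 h drug exposure, MTT read at 540 nm. […] Assays in triplicate, standard error reported.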

[2] = (§3) Growth inhibition of human H460 cells after 72 hrs by MTT assay; format: functional; conditions: NCI-H460, 72 h; in short: as §2
[3] = (§4) Growth inhibition of human BE(2)-C cells after 72 hrs by MTT assay; format: functional; in short: as §2
[4] = system: A2780; test: Growth inhibition of human A2780 cells after 72 hrs by MTT assay; format: functional; in short: as §2
[5] = system: DU-145; test: Growth inhibition of human DU145 cells after 72 hrs by MTT assay; format: functional; in short: as §2
[6] = (§5) Growth inhibition of human SJ-G2 cells after 72 hrs by MTT assay; format: functional; conditions: SJ-G2, 72 h; in short: as §2
[7] = system: HT-29; test: Growth inhibition of human HT-29 cells after 72 hrs by MTT assay; format: functional; in short: as §2
[8] = (§6) Growth inhibition of human U87 cells after 72 hrs by MTT assay; format: functional, U-87MG ATCC; conditions: U-87 MG; in short: as §2
[9] = system: MCF7; test: Growth inhibition of human MCF7 cells after 72 hrs by MTT assay; format: functional; in short: as §2
[10] = system: P338; test: Growth inhibition of mouse […] cells; format: functional, cell-based
[11] = system: A-431; test: Growth inhibition of human A431 cells after 72 hrs by MTT assay; format: functional; in short: as §2
[12] = (§7) Growth inhibition of mouse SMA cells after 72 hrs by MTT assay; format: functional; in short: as §2
[13] = system: MIA; test: as §1; format: functional; in short: as §2
[14] = system: NCI-H460; test: as §3; format: functional; in short: as §2
[15] = system: BE(2)-C; test: as §4; format: functional; in short: as §2
[16] = system: SJ-G2; test: as §5; format: functional; in short: as §2
[17] = system: U-87MG ATCC; test: as §6; format: functional; in short: as §2
[18] = system: SMA; test: as §7; format: functional; in short: as §2

SMILES | growth inhibition (GI) [13] | growth inhibition (GI) [14] | growth inhibition (GI) [15] | growth inhibition (GI) [4] | growth inhibition (GI) [5] | growth inhibition (GI) [16] | growth inhibition (GI) [7] | growth inhibition (GI) [17] | growth inhibition (GI) [9] | growth inhibition (GI) [11] | growth inhibition (GI) [18] | also measured
Cc1cc2c(c3oc(C4(C)CO4)cc(=O)c13)C(=O)c1c(O)cccc1C2=O (racemic) | – | – | – | – | – | – | – | – | – | – | – | GI50 [1]: 900 nM; GI50 [2]: 2100 nM; GI50 [3]: 170 nM; GI50 ([4]; A2780, 72 h): 290 nM; GI50 ([5]; DU-145, 72 h): 840 nM; GI50 [6]: 800 nM; GI50 ([7]; HT-29, 72 h): 2000 nM; GI50 [8]: 990 nM; GI50 ([9]; MCF7, 72 h): 1300 nM; IC50 [10]: 1 nM; GI50 ([11]; A-431, 72 h): 950 nM; GI50 [12]: 160 nM
Cc1cc2c(c3oc(=O)c(CCCC#N)cc13)C(=O)c1c(OC(C)C)cccc1C2=O | Active | Active | Active | Active | Active | Active | Active | Active | Active | Active | Active | –
CCCCCCc1cc2c(C)cc3c(c2o1)C(=O)c1c(OC(C)C)cccc1C3=O | Active | Active | Active | Active | Active | Active | Active | Active | Active | Active | Active | –
CCCc1cc2c(C)cc3c(c2oc1=O)C(=O)c1c(OC(C)C)cccc1C3=O | Active | Active | Active | Active | Active | Active | Active | Active | Active | Active | Active | –
CCC(C)(OCc1ccccc1)c1cc2c(C)cc3c(c2oc1=O)C(=O)c1c(OC(C)C)cccc1C3=O (configuration not stated) | Active | Active | Active | Active | Active | Active | Active | Active | Active | Active | Active | –
CCCc1cc2c(C)cc3c(c2o1)C(=O)c1c(OC(C)C)cccc1C3=O | Active | Active | Active | Active | Active | Active | Active | Active | Active | Active | Active | –
CCCCCCc1cc2c(C)cc3c(c2oc1=O)C(=O)c1c(OC(C)C)cccc1C3=O | Active | Active | Active | Active | Active | Active | Active | Active | Active | Active | – | –
CCCCc1cc2c(C)cc3c(c2oc1=O)C(=O)c1c(OC(C)C)cccc1C3=O | Active | Active | Active | Active | Active | Active | Active | Active | Active | Active | Active | –
Cc1cc2c(c3oc(=O)c(-c4ccccc4)cc13)C(=O)c1c(OC(C)C)cccc1C2=O | Active | Active | Active | Active | Active | Active | Active | Active | Active | Active | Active | –
Cc1cc2c(c3oc(-c4ccccc4)cc(=O)c13)C(=O)c1c(O)cccc1C2=O | Active | Active | Active | Active | Active | – | Active | Active | Active | Active | Active | –
Cc1cc2c(c3oc(C(=O)c4ccccc4)cc13)C(=O)c1c(O)cccc1C2=O | Active | Active | Active | Active | – | – | Active | Active | Active | Active | Active | –
CCCCCCc1cc(=O)c2c(C)cc3c(c2o1)C(=O)c1c(O)cccc1C3=O | Active | Active | Active | Active | Active | Active | Active | Active | Active | Active | – | –
Cc1cc2c(c3oc(-c4ccccc4)cc13)C(=O)c1c(OC(C)C)cccc1C2=O | Active | Active | Active | Active | – | – | Active | Active | Active | Active | Active | –
CCCCCCc1cc2c(C)cc3c(c2oc1=O)C(=O)c1c(O)cccc1C3=O | Active | Active | Active | Active | Active | Active | Active | Active | Active | Active | Active | –
Cc1cc2c(c3oc(-c4ccccc4)cc13)C(=O)c1c(O)cccc1C2=O | Active | Active | Active | Active | – | – | Active | Active | Active | Active | Active | –
